test system: not listed separately; experiment: Dissociation constant for nicotinic acetylcholine receptor alpha4-beta2 of mouse M10 cells; n=3; assay type: cell-based
Summary of the method: (§1)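 α4β2 receptor immunoisolated with mAb 270 from mouse fibroblast M10 cells. Competition binding against (−)-[³H]nicotine at 7 nM. Ki was obtained from IC50 by Cheng–Prusoff, Ki = IC50/(1 + [L]/KD), with KD 3.8 nM.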

`CN1CCC[C@@H]1c1cccnc1` [R-NICOTINE] and `c1cc2c(cn1)C1CCC(CC2)N1` (racemic) are within 1.5-fold of each other in Kd: 0.0038 µM for the first, 0.00308 µM for the second.

Compared with `Clc1ccc(C2CC3CCC2N3)cn1` (racemic) [EPIBATIDINE], `Cc1cc2c(cn1)C1CCC(CC2)N1` (racemic) is 7.9-fold lower in Kd: 0.00308 µM for the first, 0.00039 µM for the second. The second binds more tightly here.

test system: not listed separately; experiment: Binding affinity for nicotinic acetylcholine receptor alpha4-beta2 from mouse M10 cells; n=3; assay type: cell-based; summary of the method: as §1

Going from `CN1CCC[C@@H]1c1cccnc1` [R-NICOTINE] to `c1cncc([C@@H]2CCCN2)c1` (racemic) [NORNICOTINE], the Ki rises from 2.5 nM to 14 nM (5.6-fold). The first binds more tightly here.

Compared with `Clc1ccc(C2CC3CCC2N3)cn1` (racemic) [EPIBATIDINE], `c1cc2c(cn1)C1CCC(CC2)N1` (racemic) is 37-fold higher in Ki: 0.035 nM for the first, 1.3 nM for the second.

`Cc1cc2c(cn1)C1CCC(CC2)N1` (racemic) showed a Ki of 0.39 nM.

biological target: T1, Neuronal acetylcholine receptor subunit alpha-7 (Homo sapiens, UniProt P36544); experiment: Binding affinity for nicotinic acetylcholine receptor alpha 7 from human neuroblastoma SH-SY5Y cells; n=3; assay type: cell-based
T1 sequence (P36544 whole entry): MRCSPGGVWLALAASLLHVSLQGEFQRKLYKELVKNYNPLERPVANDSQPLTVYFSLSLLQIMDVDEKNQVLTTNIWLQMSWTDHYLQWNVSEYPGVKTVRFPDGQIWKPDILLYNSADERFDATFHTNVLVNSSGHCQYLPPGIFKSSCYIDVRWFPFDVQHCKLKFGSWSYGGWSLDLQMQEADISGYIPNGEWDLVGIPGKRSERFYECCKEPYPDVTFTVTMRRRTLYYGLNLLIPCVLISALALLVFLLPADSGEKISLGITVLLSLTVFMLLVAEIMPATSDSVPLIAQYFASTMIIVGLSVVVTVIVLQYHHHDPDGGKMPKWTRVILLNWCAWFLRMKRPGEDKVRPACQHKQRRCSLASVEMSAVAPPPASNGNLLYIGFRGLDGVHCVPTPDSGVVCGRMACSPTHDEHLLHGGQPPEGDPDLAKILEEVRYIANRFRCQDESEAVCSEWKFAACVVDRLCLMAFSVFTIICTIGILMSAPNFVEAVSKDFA

`c1cncc([C@@H]2CCCN2)c1` (racemic) [NORNICOTINE] and `c1cc2c(cn1)C1CCC(CC2)N1` (racemic) cannot be ordered by Ki: 138 µM for the first, greater than 100 µM for the second.

For `Cc1cc2c(cn1)C1CCC(CC2)N1` (racemic), the Ki was roughly 1000 µM.

biological target: T1, Neuronal acetylcholine receptor subunit alpha-7; experiment: Dissociation constant for nicotinic acetylcholine receptor alpha 7 from human neuroblastoma SH-SY5Y cells; n=3; assay type: cell-based

`Clc1ccc(C2CC3CCC2N3)cn1` (racemic) [EPIBATIDINE] and `c1cc2c(cn1)C1CCC(CC2)N1` (racemic) are the same in Kd: 0.00106 µM for the first, 0.00106 µM for the second.

`c1cncc([C@@H]2CCCN2)c1` (racemic) [NORNICOTINE] and `Cc1cc2c(cn1)C1CCC(CC2)N1` (racemic) are the same in Kd: 0.00106 µM for the first, 0.00106 µM for the second.
